Measurements reported in ChEMBL document CHEMBL2163315, “Synthesis and SAR of geminal substitutions at the C5' carbosugar position of pyrimidine-derived HCV inhibitors” (Bioorg Med Chem Lett, 2012).

Key:
[1] = AUC (0 to 6 hrs) in rat at 10 mg/kg, po; format: ADME, organism-based; set-up: time < 6 hr, dose 10 mg/kg, route oral; details: plasma
Method in brief: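 Single oral dose of 10 mpk given to rats, as HCl salt. Plasma exposure expressed as AUC over 0–6 h.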

[2] = tested on: Hepatitis C virus; assay: Antiviral activity against Hepatitis C virus genotype 1b Con1 infected in human hepatoma cells assessed as inhibition of viral RNA replication by subgenomic replicon assay; format: functional, organism-based, Hepacivirus hominis; details: genotype 1b Con 1
Method in brief: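 Subgenomic 1b-Con1 replicon cells seeded at 5000 cells/well one day before dosing. Compound in DMSO added as 10 serial twofold dilutions in triplicate (final 0.5% DMSO, 10% FBS). Cells harvested three days post dosing. Replicon RNA quantified by real-time RT-PCR (Taqman), normalised to GAPDH RNA as endogenous control. EC50 calculated from the dose-response.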

[3] = Cytotoxicity against human hepatoma cells after 3 days by MTS assay; format: cell-based
Method in brief: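 Replicon cells treated the same way as in the replicon activity assay (DMSO vehicle, 10% FBS, 3 days). Viability read three days post dosing by MTS (CellTiter 96 Aqueous One). CC50 is the concentration giving 50% inhibition relative to vehicle-treated cells.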

[4] = Cytotoxicity against human hepatoma cells assessed as effect on cellular GAPDH RNA level; format: cell-based
[5] = AUC (0 to 24 hrs) in rat at 10 mg/kg, po; format: ADME, organism-based; set-up: time < 24 hr, dose 10 mg/kg, route oral; details: plasma
Method in brief: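 Oral dosing to rats at 10 mpk. Plasma exposure monitored over 0–24 h.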

[6] = Oral bioavailability in cynomolgus monkey at 3 mg/kg; format: ADME, organism-based, Macaca fascicularis; details: in vivo
[7] = AUC (0 to 24 hrs) in cynomolgus monkey at 3 mg/kg, po; format: ADME, organism-based, Macaca fascicularis; set-up: time < 24 hr, dose 3 mg/kg, route oral; details: plasma
Method in brief: (§1)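 Oral dosing at 3 mpk to dog and monkey. Plasma exposure monitored over 0–24 h.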

[8] = Oral bioavailability in rat at 10 mg/kg; format: ADME, organism-based; details: in vivo
[9] = Drug uptake in rat liver at 10 mg/kg, po after 6 hrs; format: ADME, organism-based; set-up: dose 10 mg/kg, route oral; details: read-out: Drug uptake
Method in brief: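 Rats dosed orally at 10 mpk. Compound concentration in liver measured at 6 h.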

[10] = AUC (0 to 24 hrs) in dog at 3 mg/kg, po; format: ADME, organism-based, Canis lupus familiaris; set-up: time < 24 hr, dose 3 mg/kg, route oral; details: plasma; method in brief: as §1
[11] = Cytotoxicity against human hepatoma cells assessed as inhibition of [methyl-14C]thymidine incorporation in DNA after 3 days by scintillation proximity assay; format: cell-based; details: for CC50 at 72 h: human hepatoma cells
Method in brief: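 Replicon cells seeded in scintillating microplates one day before treatment. Various inhibitor concentrations added in triplicate together with [methyl-14C]-thymidine (final 0.5 µCi/mL media) and incubated three days. Incorporated label read by scintillation proximity counting. DNA CC50 is the concentration giving 50% inhibition of thymidine incorporation relative to vehicle-treated cells.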

[12] = Oral bioavailability in dog at 3 mg/kg; format: ADME, organism-based, Canis lupus familiaris; details: in vivo

| SMILES | AUC(0-t) at 6 h [1] [µM·h] | EC50 [2] [µM] | CC50 at 72 h [3] [µM] | CC50 [4] [µM] | AUC(0-t) at 24 h [5] [µM·h] | bioavailability [6] [%] | AUC(0-t) at 24 h [7] [µM·h] | bioavailability [8] [%] | concentration at 6 h [9] [ng/g] | AUC(0-t) at 24 h [10] [µM·h] | CC50 at 72 h [11] [µM] | bioavailability [12] [%] | CC25 ([11]; 72 h) [µM] |
| --- | --- | --- | --- | --- | --- | --- | --- | --- | --- | --- | --- | --- | --- |
| Cc1nc(N[C@H](C)c2ccc(OC(F)(F)F)cc2)nc(N[C@@H]2C[C@H](C(C)(C)O)[C@@H](O)[C@H]2O)c1-c1nc2c(C)nccc2s1 | 1.2 | 0.18 | > 25 | > 25 |  |  |  |  |  |  |  |  |  |
| Cc1nc(NCC2CC2)nc(N[C@@H]2C[C@H](C3(O)CC3)[C@@H](O)[C@H]2O)c1-c1nc2c(C)nccc2s1 | 1.6 | 0.004 | > 25 | > 25 |  |  |  |  |  |  |  |  |  |
| Cc1nc(NCc2c(F)cc(F)cc2F)nc(N[C@@H]2C[C@H](C(C)(C)O)[C@@H](O)[C@H]2O)c1-c1nc2c(C)nccc2s1 | 0.4 | 0.004 | > 25 | > 25 |  |  |  |  |  |  |  |  |  |
| Cc1nc(N(C)CC2CC2)nc(N[C@@H]2C[C@H](C(C)(C)O)[C@@H](O)[C@H]2O)c1-c1nc2c(C)nccc2s1 |  | 0.09 | 23 | > 25 |  |  |  |  |  |  |  |  |  |
| Cc1nc(NCCN2CCOCC2)nc(N[C@@H]2C[C@H](C(C)(C)O)[C@@H](O)[C@H]2O)c1-c1nc2c(C)nccc2s1 | 0.2 | 0.02 | > 25 | > 25 |  |  |  |  |  |  |  |  |  |
| Cc1nc(N[C@H](C)C2CC2)nc(N[C@@H]2C[C@H](C(C)(C)O)[C@@H](O)[C@H]2O)c1-c1nc2cnccc2s1 | 11 | 0.03 | 25 | > 25 |  |  |  |  |  |  |  |  |  |
| Cc1nc(NCC2CC2)nc(N[C@@H]2C[C@H](CO)[C@@H](O)[C@H]2O)c1-c1nc2cnccc2s1 |  |  |  | 3 |  |  |  |  |  |  |  |  |  |
| Cc1nc(N)nc(N[C@@H]2C[C@H](C(C)(C)O)[C@@H](O)[C@H]2O)c1-c1nc2c(C)nccc2s1 |  | 0.04 | 6 | 4 |  |  |  |  |  |  |  |  |  |
| Cc1nc(NCC2CC2)nc(N[C@@H]2C[C@H](C(C)(C)O)[C@@H](O)[C@H]2O)c1-c1nc2c(C)nccc2s1 |  | 0.02 | > 25 | > 25 | 10 | 6 | 0.3 | 39 | 9500 | 4.9 | 25 | 66 |  |
| CCC(O)(CC)[C@H]1C[C@@H](Nc2nc(NCCOC)nc(C)c2-c2nc3c(C)nccc3s2)[C@H](O)[C@@H]1O | 1.4 | 0.01 | > 25 | > 25 |  |  |  |  |  |  |  |  |  |
| Cc1nc(NCCN(C)C)nc(N[C@@H]2C[C@H](C(C)(C)O)[C@@H](O)[C@H]2O)c1-c1nc2c(C)nccc2s1 |  | 0.13 | 12 | 7 |  |  |  |  |  |  |  |  |  |
| CCC(O)(CC)[C@H]1C[C@@H](Nc2nc(NCC3CC3)nc(C)c2-c2nc3c(C)nccc3s2)[C@H](O)[C@@H]1O | 10 | 0.005 | > 6 | > 6 |  |  |  |  |  |  |  |  |  |
| Cc1nc(N[C@H](C)C2CC2)nc(N[C@@H]2C[C@H](C(C)(C)O)[C@@H](O)[C@H]2O)c1-c1nc2c(C)nccc2s1 |  | 0.02 | > 25 | > 25 | 19 | 4 | 0.5 | 54 | 13700 | 2.1 | > 25 | 32 |  |
| Cc1nc(NCC(F)(F)F)nc(N[C@@H]2C[C@H](C(C)(C)O)[C@@H](O)[C@H]2O)c1-c1nc2c(C)nccc2s1 | 1.8 | 0.01 | > 12 | 20 |  |  |  |  |  |  |  |  |  |
| COCC(O)(COC)[C@H]1C[C@@H](Nc2nc(NCC3CC3)nc(C)c2-c2nc3c(C)nccc3s2)[C@H](O)[C@@H]1O |  | 0.002 | > 6 | > 6 |  |  |  |  |  |  | 4 |  |  |
| CSCCNc1nc(C)c(-c2nc3c(C)nccc3s2)c(N[C@@H]2C[C@H](C(C)(C)O)[C@@H](O)[C@H]2O)n1 | 1.6 | 0.008 | > 25 | > 25 |  |  |  |  |  |  |  |  |  |
| Cc1nc(NCC2CCCCO2)nc(N[C@@H]2C[C@H](C(C)(C)O)[C@@H](O)[C@H]2O)c1-c1nc2c(C)nccc2s1 (stereo partly drawn) | 9.9 | 0.004 | > 25 | > 25 |  |  |  |  | 1800 |  |  |  | 3 |
| COCCNc1nc(C)c(-c2nc3cnccc3s2)c(N[C@@H]2C[C@H](C(C)(C)O)[C@@H](O)[C@H]2O)n1 | 1.3 | 0.05 | > 25 | > 25 |  |  |  |  |  |  |  |  |  |
| COCCNc1nc(C)c(-c2nc3c(C)nccc3s2)c(N[C@@H]2C[C@H](C(C)(C)O)[C@@H](O)[C@H]2O)n1 |  | 0.02 | > 25 | > 25 | 16 | 46 | 3.7 | 49 | 1900 | 0.9 | 7 | 18 |  |
| Cc1nc(NCC2CC2)nc(N[C@@H]2C[C@H](C(C)(C)O)[C@@H](O)[C@H]2O)c1-c1nc2cnccc2s1.Cl | 8.5 | 0.02 | > 12 | > 12 |  |  |  |  |  |  |  |  |  |
| COCC1(CNc2nc(C)c(-c3nc4c(C)nccc4s3)c(N[C@@H]3C[C@H](C(C)(C)O)[C@@H](O)[C@H]3O)n2)CC1 | 0.7 | 0.02 | > 25 | > 25 |  |  |  |  |  |  |  |  |  |
| CO[C@H](C)CNc1nc(C)c(-c2nc3c(C)nccc3s2)c(N[C@@H]2C[C@H](C(C)(C)O)[C@@H](O)[C@H]2O)n1 |  | 0.02 | > 25 | > 25 | 6.7 | 45 | 13 | 58 | 1300 | 3.2 | 25 | 56 |  |
| Cc1nc(NC2CC2)nc(N[C@@H]2C[C@H](C(C)(C)O)[C@@H](O)[C@H]2O)c1-c1nc2c(C)nccc2s1 | 58 | 0.05 | > 6 | > 6 |  |  |  |  |  |  |  |  |  |
| Cc1nc(NCC2CC2)nc(N[C@@H]2C[C@H]([C@H](C)O)[C@@H](O)[C@H]2O)c1-c1nc2cnccc2s1.Cl | 1.3 | 0.02 | 13 | 18 |  |  |  |  |  |  |  |  |  |
| COC[C@@H](C)Nc1nc(C)c(-c2nc3c(C)nccc3s2)c(N[C@@H]2C[C@H](C(C)(C)O)[C@@H](O)[C@H]2O)n1 |  | 0.02 | > 3 | > 3 | 18 | 50 | 10 | 81 | 900 | 4.2 | 25 | 50 |  |
| CCOCCNc1nc(C)c(-c2nc3c(C)nccc3s2)c(N[C@@H]2C[C@H](C(O)(COC)COC)[C@@H](O)[C@H]2O)n1 |  | 0.003 | 6 | > 12 |  |  |  |  |  |  |  |  |  |
| COCCNc1nc(C)c(-c2nc3c(C)nccc3s2)c(N[C@@H]2C[C@H](C3(O)CC3)[C@@H](O)[C@H]2O)n1 | 3.9 | 0.007 | 13 | > 25 |  |  |  |  |  |  |  |  |  |
